Reference: ChEMBL document CHEMBL2401617, “Synthesis and biological evaluation of some novel thiazole compounds as potential anti-inflammatory agents” (2013)

Key:
Assay type in all cases: functional
Staphylococcus aureus [1] = test: Antibacterial activity against Staphylococcus aureus NCTC 7447 assessed as growth inhibition after 24 hrs by Kirby-Bauer disc diffusion method
Procedure, shortened: (§1)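 Modified Kirby-Bauer disc diffusion on Mueller-Hinton agar spread with broth culture at about 10^8 cells/ml. Blank 8.0 mm paper discs were impregnated with test solution. Ampicillin discs at the same concentration and solvent served as positive control, and solvent discs as negative control. Plates were incubated at 35–37 °C, and inhibition-zone diameter (mm) was read at 24 h by caliper. % activity index = zone relative to ampicillin.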

Bacillus cereus [2] = test: Antibacterial activity against Bacillus cereus NCTC 14579 assessed as growth inhibition after 24 hrs by Kirby-Bauer disc diffusion method relative to ampicillin; procedure, shortened: as §1
Staphylococcus aureus [3] = test: Antibacterial activity against Staphylococcus aureus NCTC 7447 assessed as growth inhibition after 24 hrs by Kirby-Bauer disc diffusion method relative to ampicillin; set-up: concentration or dose not given beside the values; procedure, shortened: as §1
Serratia marcescens [4] = test: Antibacterial activity against Serratia marcescens IMRU 70 assessed as growth inhibition after 24 hrs by Kirby-Bauer disc diffusion method relative to ampicillin; set-up: concentration or dose not given beside the values; procedure, shortened: as §1
Serratia marcescens [5] = test: Antibacterial activity against Serratia marcescens IMRU 70 assessed as growth inhibition after 24 hrs by Kirby-Bauer disc diffusion method; procedure, shortened: as §1
Proteus mirabilis [6] = test: Antibacterial activity against Proteus mirabilis NCTC 289 assessed as growth inhibition after 24 hrs by Kirby-Bauer disc diffusion method relative to ampicillin; set-up: concentration or dose not given beside the values; procedure, shortened: as §1
Proteus mirabilis [7] = test: Antibacterial activity against Proteus mirabilis NCTC 289 assessed as growth inhibition after 24 hrs by Kirby-Bauer disc diffusion method; procedure, shortened: as §1
Bacillus cereus [8] = test: Antibacterial activity against Bacillus cereus NCTC 14579 assessed as growth inhibition after 24 hrs by Kirby-Bauer disc diffusion method; procedure, shortened: as §1
Rattus norvegicus [9] = test: Antiinflammatory activity in albino Wistar rat assessed as inhibition of carrageenan-induced paw oedema at 50 mg/kg, po administered 1 hr prior to carrageenan challenge measured at 1 hr post carrageenan challenge by plethysmometeric analysis relative to control
Procedure, shortened: (§2)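 Albino Wistar rats of either sex (130–150 g), 6 per group, fasted 12 h with water ad libitum. Test compounds were given orally at 50 mg/kg as DMSO solution; controls received 1 ml 20% v/v DMSO. One hour later, 0.1 ml 1% w/v carrageenan in 0.9% saline was injected into the left hind paw plantar region. Plethysmometer volume was read at 0 and 1–4 h. % inhibition = [1 − (Vt/Vc)] × 100.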

Rattus norvegicus [10] = test: Antiinflammatory activity in albino Wistar rat assessed as inhibition of carrageenan-induced paw oedema at 50 mg/kg, po administered 1 hr prior to carrageenan challenge measured at 2 hrs by plethysmometeric analysis relative to control; procedure, shortened: as §2
Rattus norvegicus [11] = test: Antiinflammatory activity in albino Wistar rat assessed as inhibition of carrageenan-induced paw oedema at 50 mg/kg, po administered 1 hr prior to carrageenan challenge measured at 3 hrs by plethysmometeric analysis relative to control; procedure, shortened: as §2
Rattus norvegicus [12] = test: Antiinflammatory activity in albino Wistar rat assessed as inhibition of carrageenan-induced paw oedema at 50 mg/kg, po administered 1 hr prior to carrageenan challenge measured at 4 hrs by plethysmometeric analysis relative to control; procedure, shortened: as §2

| Compound | diameter of the inhibition zone (DIZ) (Staphylococcus aureus [1]) [mm] | Activity_index (Bacillus cereus [2]) [%] | Activity_index (Staphylococcus aureus [3]) [%] | Activity_index (Serratia marcescens [4]) [%] | diameter of the inhibition zone (DIZ) (Serratia marcescens [5]) [mm] | Activity_index (Proteus mirabilis [6]) [%] | diameter of the inhibition zone (DIZ) (Proteus mirabilis [7]) [mm] | diameter of the inhibition zone (DIZ) (Bacillus cereus [8]) [mm] | inhibition in vivo at 50 mg/kg (Rattus norvegicus [9]) [%] | inhibition in vivo at 50 mg/kg (Rattus norvegicus [10]) [%] | inhibition in vivo at 50 mg/kg (Rattus norvegicus [11]) [%] | inhibition in vivo at 50 mg/kg (Rattus norvegicus [12]) [%] |
| --- | --- | --- | --- | --- | --- | --- | --- | --- | --- | --- | --- | --- |
| C/C(=N/NC(=O)c1sc(=S)n(-c2ccccc2)c1N)c1ccc(N2CCOCC2)cc1 | 4 | 13.04 | 16.67 | 15.72 | 2 | 9.52 | 2 | 3 | – | – | – | – |
| C/C(=N/NC(=O)c1sc(=S)n(-c2ccc3ccccc3c2)c1N)c1ccc(N2CCOCC2)cc1 | 5 | 13.04 | 20.83 | 15.72 | 2 | 9.52 | 2 | 3 | – | – | – | – |
| Cc1ccc(/C=N/c2nc(-c3ccc(N4CCOCC4)cc3)cs2)cc1 | 4 | 17.39 | 16.67 | 15.72 | 3 | 9.52 | 2 | 4 | – | – | – | – |
| CC(=O)N(C(C)=O)c1nc(-c2ccc(N3CCOCC3)cc2)cs1 | 5 | 17.39 | 20.83 | 15.72 | 2 | 14.28 | 3 | 4 | – | – | – | – |
| C/C(=N/c1nc(-c2ccccc2)cs1)c1ccc(N2CCOCC2)cc1 | 5 | 17.39 | 20.83 | 15.72 | 2 | 14.28 | 3 | 4 | 27.2 | 22.9 | 59.8 | 81.6 |
| C/C(=N\N=C1/N=C2OC(=O)C=C2S1)c1ccc(N2CCOCC2)cc1 | 5 | 17.39 | 20.83 | 15.72 | 3 | 9.52 | 2 | 4 | 23.3 | 50.6 | 75.7 | 85 |
| C/C(=N\NC1=NC(=O)CS1)c1ccc(N2CCOCC2)cc1 | 4 | 17.39 | 16.67 | 15.72 | 3 | 14.28 | 3 | 4 | -58.6 | -8 | 29 | 35.7 |
| C/C(=N\N=C(\N)S)c1ccc(N2CCOCC2)cc1 | 4 | 17.39 | 16.67 | 15.72 | 3 | 9.52 | 2 | 4 | -35 | 23 | 55.7 | 83.6 |
| CC1(C)S[C@@H]2[C@H](NC(=O)[C@H](N)c3ccccc3)C(=O)N2[C@H]1C(=O)O [AMPICILLIN] | 24 | – | – | – | 21 | – | 21 | 23 | – | – | – | – |
